According to ChEMBL document CHEMBL1124291, “New actinomycin D analogues as superior chemotherapeutic agents against primary and advanced colon tumors and colon xenografts in nude mice” (J Med Chem, 1988):

What was measured:
[1] = test system: MC-38; assay: Activity against advanced carcinoma C38 Tumor in CDF1 Mice at dose 0.30 mg/ kg measured as % inhibition of tumor; type: functional; details: Mus musculus
[2] = test system: B16; assay: in vivo Antitumor activity against B16 melanoma cells at a optimal dose 300 ug/Kg /inj measured as %ILS (%increase life span); type: functional; details: Mus musculus
In short: (§1)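 BDF1 mice in groups of nine were implanted ip on day 0 with 0.2 mL of 1:5 (w/v) B16 melanoma brei; drugs were given ip. Survival is reported as median survival time in days with range, and as %ILS, with survivors counted on day 65 out of total injected.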

[3] = test system: B16; assay: in vivo Antitumor activity against B16 melanoma cells at dose 300 ug/Kg /inj measured as Mean survival time (MST); type: functional, Mus musculus; in short: as §1
[4] = test system: MC-38; assay: Mean survival time of treated / untreated group x100. (number of over 100-day survivors/number of total mice in the group) at a dose 0.30 mg/kg; type: functional, Mus musculus; details: dose 0.3 mg/kg
In short: (§2)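 CDF1 mice were implanted sc on day 0 with colon 38 adenocarcinoma fragments (70 mg) and given iv drug on days 1, 5 and 9. %T/C = median survival of treated / untreated × 100. Number of mice surviving over 100 days / group total is given in parentheses.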

[5] = test system: MC-38; assay: Activity against advanced carcinoma C38 Tumor in CDF1 Mice at dose 0.60 mg/ kg measured as % inhibition of tumor; type: functional; details: Mus musculus
[6] = test system: MC-38; assay: Activity against advanced carcinoma C38 Tumor in CDF1 Mice at dose 1.20 mg/ kg measured as % inhibition of tumor; type: functional; details: Mus musculus
[7] = test system: MC-38; assay: Number of toxic deaths/number of mice in a group of non tumored mice treated in parallel with the tumor-bearing mice and observed for 100 days at a dose 1. 20 mg/Kg; value given as 2/9; type: toxicity, cell-based; details: mouse, in vivo, 2400 h
In short: (§3)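 Non-tumored CDF1 mice were treated in parallel with colon 38 tumor-bearing mice: iv injections on days 1, 5 and 9, groups of nine. Deaths were counted over 100 days of observation and reported as toxic deaths / mice in group.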

[8] = test system: MC-38; assay: Mean survival time of treated / untreated group x100. (number of over 100-day survivors/number of total mice in the group) at a dose 1.20 mg/kg; type: functional, Mus musculus; details: dose 1.2 mg/kg; in short: as §2
[9] = test system: MC-38; assay: Number of toxic deaths/number of mice in a group of non tumored mice treated in parallel with the tumor-bearing mice and observed for 100 days at a dose 0.30 mg/Kg; value given as 0/9; type: functional, Mus musculus; in short: as §3
[10] = test system: MC-38; assay: Number of toxic deaths/number of mice in a group of non tumored mice treated in parallel with the tumor-bearing mice and observed for 100 days at a dose 0.60 mg/Kg; value given as 1/9; type: toxicity; details: mouse, in vivo, 0.6 mg/kg, 2400 h; in short: as §3
[11] = test system: MC-38; assay: Mean survival time of treated / untreated group x100. (number of over 100-day survivors/number of total mice in the group) at a dose 0.60 mg/kg; type: functional, Mus musculus; details: dose 0.6 mg/kg; in short: as §2
[12] = test system: HT-29; assay: 50% inhibition of incorporationf precursor [3H]thymidine into DNA HT-29 cell lines; type: functional, cell-based; details: Homo sapiens, HT-29, 2 h
In short: (§4)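 HT-29 colon carcinoma monolayers, 10^4 cells per well, five wells per concentration. Drug exposure lasted 2 h, with [³H]thymidine and [2-¹⁴C]uridine (0.5 μCi each) added for the last hour. Cells were washed, trypsinized, counted and precipitated onto glass-fiber filters with 10% TCA. Acid-precipitable radioactivity was measured. IC50 is the concentration inhibiting 50% of incorporation; data are averages of replicate experiments.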

[13] = test system: P388; assay: 50% inhibition of incorporation of precursor [3H]thymidine into DNA P388 cell lines; type: functional, cell-based; details: Mus musculus, P388, 2 h
[14] = test system: P388; assay: 50% inhibition of incorporation precursor [14C]uridine into RNA P388 cell lines; type: functional, cell-based; details: Mus musculus
[15] = species on record: Rattus norvegicus; assay: Percent of the protein conjugates isolated from incubation mixture containing rat microsomes; type: functional
In short: (§5)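 Tritiated analogues were incubated with two systems. (T) sonicated P388 cell homogenates, 37 °C for 16 h. (M) liver microsomes from phenobarbital-induced rats, 6 h with an NADPH-generating system (glucose-6-phosphate dehydrogenase plus glucose 6-phosphate). Metabolites and water-soluble conjugates were isolated, separated by HPLC and expressed as percentages.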

[16] = species on record: Rattus norvegicus; assay: Percent of the tissue bound conjugates isolated from incubation mixture containing rat microsomes; type: functional; in short: as §5
[17] = species on record: Rattus norvegicus; assay: Percent of the unconverted isolated from incubation mixture containing rat microsomes; type: functional; in short: as §5
[18] = species on record: Rattus norvegicus; assay: Percent of the SAD isolated from incubation mixture containing tumor cell homogenate(T) after 7.7 min; type: functional; in short: as §5
[19] = species on record: Rattus norvegicus; assay: DNA-cleaving ability expressed as % of closed circular pBR322 DNA cleaved at 100 uM conc 100 uM; type: functional
In short: (§6)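 pBR322 DNA (200 μM nucleotides) in 10 mM Tris·HCl pH 7.8 and 50 mM NaCl, with 4 mM Na₂S₂O₄ and 100 μM FeCl₂. Incubated with drug for 1 h at 20 °C, kept air-saturated. Supercoiled and open-circular forms were separated by agarose gel electrophoresis, stained with ethidium bromide and quantitated by densitometry. % cleaved was calculated from the open- and closed-circular amounts.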

[20] = species on record: Rattus norvegicus; assay: DNA-cleaving ability expressed as % of closed circular pBR322 DNA cleaved […] conc 50 uM; type: functional; in short: as §6
[21] = species on record: Rattus norvegicus; assay: Percent of the unidentified metabolites isolated from incubation mixture containing rat microsomes; type: functional; in short: as §5
[22] = species on record: Rattus norvegicus; assay: The formation of adrenochrome from epinephrine in the absence of SOD(super oxide dismutase); type: functional
In short: (§7)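 Drug-stimulated superoxide generation with rat liver microsomal enzymes and NADPH as cofactor. NADPH oxidation was read at 340 nm. Adrenochrome formed from epinephrine was read at 480 nm, with or without superoxide dismutase. % stimulation = [(drug-stimulated rate − basal rate)/basal rate] × 100. Values are mean ± standard error of triplicate analyses.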

[23] = species on record: Rattus norvegicus; assay: The formation of adrenochrome from epinephrine in the presence of SOD(super oxide dismutase); + denotes ' Inhibited'; type: functional; in short: as §7
[24] = species on record: Rattus norvegicus; assay: Stimulation of NADPH oxidation in the presence of rat liver microsomes; type: functional; in short: as §7
[25] = test system: HT-29; assay: 50% inhibition of incorporationf precursor [3H]thymidine into RNA HT-29 cell lines; type: functional, cell-based; details: Homo sapiens, HT-29, 2 h; in the assay text read “[14C]uridine” for “[3H]thymidine”; in short: as §4
[26] = DNA-cleaving ability expressed as % of closed circular pBR322 DNA cleaved at 10 uM conc 10 uM
[27] = test system: pBR322 plasmid DNA; assay: DNA-cleaving ability expressed as % of closed circular pBR322 DNA cleaved […]
[28] = species on record: Rattus norvegicus; assay: Percent of the SAD isolated from incubation mixture containing rat micro somes, after 20.0 min
[29] = test system: P388 (Mus musculus); assay: Percent of the unconverted isolated from incubation mixture containing tumor cell homogenate(T)
[30] = test system: P388 (Mus musculus); assay: Percent of the protein conjugates isolated from incubation mixture containing tumor cell homogenate(T)
[31] = test system: P388 (Mus musculus); assay: Percent of the tissue bound conjugates isolated from incubation mixture containing tumor cell homogenate(T)
[32] = test system: P388 (Mus musculus); assay: Percent of the unidentified metabolites isolated from incubation mixture containing tumor cell homogenate(T)
[33] = test system: P388; assay: Antitumor activity in P388/ADR (adriamycin resistant) in male BDF1 mice measured as optimal dose at dose 0.10-1.0 mg/kg/ inj, inp
[34] = species on record: Mus musculus; assay: Percent of the SAD glucuronide and/or sulfate isolated from incubation mixture containing tumor cell homogenate(T) after 8.0, 10.5 min

## Cc1c2oc3c(C)c4oc(CC(=O)NCCCCN)nc4c(C(=O)N[C@@H]4C(=O)N[C@H](C(C)C)C(=O)N5CCC[C@H]5C(=O)N(C)CC(=O)N(C)[C@@H](C(C)C)C(=O)O[C@@H]4C)c3nc-2c(C(=O)N[C@@H]2C(=O)N[C@H](C(C)C)C(=O)N3CCC[C@H]3C(=O)N(C)CC(=O)N(C)[C@@H](C(C)C)C(=O)O[C@@H]2C)c(N)c1=O
[1]
  inhibition in vivo at 0.3 mg/kg: 80%
[2]
  ILS at 0.3 mg/kg: 114%
[3]
  MST: 62
[4]
  T/C: 170%
[5]
  inhibition in vivo at 0.6 mg/kg: 93%
[6]
  inhibition in vivo at 1.2 mg/kg: 94%
[7]
  Toxic deaths: 2
[8]
  T/C: 231%
[9]
  Toxic deaths: 0
[10]
  Toxic deaths: 1
[11]
  T/C: 250%
[12]
  IC50: 365 nM
[13]
  IC50: 430 nM
[14]
  IC50: 55 nM
[15]
  Activity: 10%
[16]
  Activity: 5%
[17]
  Activity: 10%
[18]
  Activity: 20%
[19]
  Activity: 58%
[20]
  Activity: 50%
[21]
  Activity: 8%
[22]
  Adrenochrome formation: 22.1 nM min-1 (mg of protein)-1
[23]
  Adrenochrome formation: Inhibited
[24]
  NADPH oxidation (nM min-1 (mg of protein)-1): 87.1
[25]
  IC50: 65 nM
[26]
  Activity: 40%
[27]
  Activity: 45%
[28]
  Activity: 65%
[29]
  Activity: 20%
[30]
  Activity: 8%
[31]
  Activity: 5%
[32]
  Activity: 5%
[33]
  optimal dose: 1 mg/kg
[34]
  Activity: 40%
